Experimental data gathered from unrelated publications.
Lines come from different studies, so protocols differ.
ABCG2: Broad substrate specificity ATP-binding cassette transporter ABCG2 (ABCG2, Homo sapiens, UniProt Q9UNQ0)

O=C(O)CSc1nnc(Br)n1-c1ccc(C2CC2)c2ccccc12  inhibition (ABCG2; transporter uptake, inhibitor; Caco-2; 30 µM, 2 h): 27%
CN1CCN=C1c1ccc(NC(=O)c2ccc(C(=O)Nc3ccc(C4=NCCN4C)cc3)cc2)cc1  IC50 (K562; cell growth or viability): 171 µM
C/C(O)=C(\C#N)C(=O)Nc1ccc(C(F)(F)F)cc1  efflux ratio (ABCG2; Caco-2; 1 µM, 2 h, pH 7.4): 6.06
CSc1nc2nnnc(O)c2s1  IC50 (K562; cell growth or viability): > 640 µM
CCOC(=O)[C@@]12C[C@@H]1[C@@H](n1ccc3c(NC)nc(C#Cc4ccc(Cl)s4)nc31)[C@H](O)[C@@H]2O  concentration (male Sprague-Dawley rat, plasma; oral, 3 mg/kg, 8 h): 3.68 ng/mL
CCCN/C(=N/C)c1ccc(NC(=O)c2ccc(C(=O)Nc3ccc(/C(=N\C)NCCC)cc3)cc2)cc1  IC50 (K562; cell growth or viability): 10.1 µM
CO[C@H](C(=O)N1Cc2c(-c3ccc(C(=O)N4CCCc5ccccc54)cc3)cnn2C[C@H]1C(C)C)c1cnn(C)c1 (single isomer, unassigned)  Papp B→A (ABCG2; dog, MDCK-MDR1): 26.1 ×10⁻⁶ cm/s
Cc1cc(C)cc(NC(=O)CN(C)S(=O)(=O)c2ccc3[nH]c4c(c3c2)CCCC4)c1  IC50 (K562; cell growth or viability): 12.8 µM
COc1cccc(-c2n[nH]c(SCc3ccccn3)n2)c1OC  concentration (female Sprague-Dawley rat, plasma; intravenous, 1 mg/kg, 8 h, single dose): 24.7 ng/mL
C[C@H](C(=O)N1Cc2c(-c3ccc(C(=O)N4CCCc5ccccc54)cc3)cnn2C[C@H]1C)c1ccccc1  Papp B→A (ABCG2; dog, MDCK-MDR1): 8.4 ×10⁻⁶ cm/s
COc1ccc2c(=O)n(C)c(-c3ccccc3)nc2c1  concentration (male Sprague-Dawley rat, lung; oral, 30 mg/kg, 15 min, single dose): 15.3 ng/g
Cc1noc(C)c1Cn1cc(N2C(=O)CN(Cc3cccc(O)c3)C2=O)cn1  concentration (male Sprague-Dawley rat, plasma; oral, 100 mg/kg, 15 min): 26.7 ng/mL
CCc1cc(C(=O)NC)c2nccc(N3CCc4c(cc(Cn5ccnc5)cc4-c4cn(C)nc4C(F)(F)F)C3=O)c2c1  half-life (male Sprague-Dawley rat, plasma; intravenous, 3 mg/kg): 48 min
CCc1cc(-c2noc(-c3cc(OC)nc(C4CCCC4)c3)n2)cc(C)c1OC[C@@H](O)CO  concentration (Wistar rat, plasma; oral, 1 mg/kg, 6 h, single dose): 41.1 ng/mL
COc1cc(/C=N\NC(=O)c2ccc(Br)cc2)ccc1OC(=O)c1cccs1  IC50 (K562; cell growth or viability): 32.4 µM
CC(C)[C@@H]1Cn2ncc(-c3ccc(C(=O)N4CCCc5ccccc54)cc3)c2CN1C(=O)Cc1ccccc1  Papp B→A (ABCG2; dog, MDCK-MDR1): 5.2 ×10⁻⁶ cm/s
C/N=C(/NC)c1ccc(NC(=O)/C=C/c2ccc(/C=C/C(=O)Nc3ccc(/C(=N\C)NC)cc3)cc2)cc1  IC50 (K562; cell growth or viability): 4.31 µM
CO[C@H](C(=O)N1Cc2c(-c3ccc(C(=O)N4CCCc5ccccc54)cn3)cnn2C[C@H]1C(C)C)c1cnn(C)c1 (single isomer, unassigned)  Papp B→A (ABCG2; dog, MDCK-MDR1): 30.6 ×10⁻⁶ cm/s
